Reference: ChEMBL document CHEMBL2029273, “Structure-based design of potent and ligand-efficient inhibitors of CTX-M class A β-lactamase” (J Med Chem, 2012)
pKi: −log10 of the molar value. In brackets after ≈: the same amount, converted by molar mass. Activity calls are given as the source filed them. The rule behind the calls is not given here.

Columns and labels:
[1] = Inhibition of beta-lactamase CTX-M using nitrocefin as substrate; conditions: for pKi: read-out: Ki
[2] = system: Escherichia coli; assay: Antibacterial activity against Escherichia coli expressing CTX-M-14 beta-lactamase; assay type: functional
In short: (§1)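 MIC per CLSI broth dilution in Mueller-Hinton medium. Compound dissolved in DMSO and diluted in medium, DMSO kept below 10%. Tested alone against clinical E. coli isolates carrying the named CTX-M enzyme. Values are the average of three independent experiments.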

[3] = system: Escherichia coli; assay: Antibacterial activity against Escherichia coli expressing CTX-M-9 beta-lactamase; assay type: functional; in short: as §1
[4] = system: Escherichia coli; assay: Antibacterial activity against Escherichia coli expressing CTX-M-9 beta-lactamase assessed as inhibition zone at 15 to 30 ug by disk diffusion assay; assay type: functional, organism-based
In short: (§2)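 Disk diffusion: bacteria suspended in sterile water to 0.5 McFarland, diluted a further 10-fold and spread on Mueller-Hinton agar. Plates dried 10 min before disks were applied: cefotaxime 30 μg, inhibitor 30 μg, cefotaxime:inhibitor 30:15 or 30:30 μg, or solvent.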

[5] = system: Escherichia coli; assay: Antibacterial activity against Escherichia coli expressing CTX-M-9 beta-lactamase assessed as increase of cefotaxime inhibition zone at 15 to 30 ug by disk diffusion assay; assay type: functional, organism-based; in short: as §2
[6] = system: Escherichia coli; assay: Antibacterial activity against Escherichia coli expressing CTX-M-14 beta-lactamase assessed as potentiation of cefotaxime MIC; assay type: functional
In short: (§3)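 Combination MIC per CLSI in Mueller-Hinton medium against clinical E. coli isolates carrying the named CTX-M enzyme. Inhibitor in DMSO (below 10%) was paired with cefotaxime at a 1:1 β-lactam:inhibitor ratio. Values are the average of three independent experiments.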

[7] = system: Escherichia coli; assay: Antibacterial activity against Escherichia coli expressing CTX-M-9 beta-lactamase assessed as potentiation of cefotaxime MIC; assay type: functional; in short: as §3

Structure (SMILES)	pKi [1]	other results
O=C(Nc1cccc(-c2nnn[nH]2)c1)c1cc(F)cc2[nH]cnc12	5.57	
N#Cc1ccc(C(=O)Nc2cccc(-c3nn[nH]n3)c2)cc1		Ki [1]: Not Active
O=C(Nc1cccc(-c2nnn[nH]2)c1)c1cccc([N+](=O)[O-])c1	5.42	
CO/N=C(\C(=O)N[C@@H]1C(=O)N2C(C(=O)O)=C(COC(C)=O)CS[C@H]12)c1csc(N)n1 [CEFOTAXIME]		MIC [2]: 32 µg/mL (≈ 70.3 µM); MIC [3]: 64 µg/mL (≈ 141 µM)
O=C(Nc1cccc(-c2nnn[nH]2)c1)c1ccc2[nH]ccc2c1	5.72	
O=C(Nc1cccc(-c2nnn[nH]2)c1)c1cc(O)cc(Br)c1	6.24	
COc1cccc(C(=O)Nc2cccc(-c3nnn[nH]3)c2)c1	4.77	
O=C(Nc1cccc(-c2nnn[nH]2)c1)c1cc(C(F)(F)F)cc2[nH]cnc12	7.05	inhibition zone (IZ) [4]: inactive; inhibition zone (IZ) [5]: Dose-dependent effect; MIC [2]: ≥ 64 µg/mL; MIC [3]: ≥ 64 µg/mL; fold change (FC) [6]: 64; fold change (FC) [7]: 64
Nc1cc(C(=O)Nc2cccc(-c3nnn[nH]3)c2)cc(C(F)(F)F)c1	6.00	
O=C(Nc1cccc(-c2nnn[nH]2)c1)c1cc(O)cc(C(F)(F)F)c1	6.20	
N#Cc1cccc(C(=O)Nc2cccc(-c3nnn[nH]3)c2)c1	5.14	
Cc1cccc(C(=O)Nc2cccc(-c3nnn[nH]3)c2)c1	5.35	
CC(=O)c1cccc(C(=O)Nc2cccc(-c3nnn[nH]3)c2)c1	4.99	
O=C(Nc1cccc(-c2nnn[nH]2)c1)c1cccc(C2CC2)c1	5.51	
O=C(Nc1cccc(-c2nnn[nH]2)c1)c1cccc(Cl)c1	5.21	
COC(=O)c1cccc(C(=O)Nc2cccc(-c3nnn[nH]3)c2)c1	5.16	
N#Cc1cc(Br)cc(C(=O)Nc2cccc(-c3nnn[nH]3)c2)c1	4.47	
O=C(Nc1cccc(-c2nnn[nH]2)c1)c1cccc2[nH]ccc12	5.18	
